UPR XBP1 act: adaptive UPR (XBP1) activation; CHO-XBP1 luciferase reporter, IRE1-XBP1 UPR activation, luminescence; percent of tunicamycin response, DMSO as zero; activation, % at 20 µM; 330,000 compounds, 0.33% hits; AID 463104;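 active means versus positive control, 20 µM dose yields 30% or more activation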
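assay system = CHO-XBP1 luciferase reporter cells | amount = 1000 cells/well | buffer or medium = F12 plus 10% FBS | compound dosing = single point, 20 µM final compound, 1% DMSO | incubation = 16-18 h cell attachment at 37 °C, then 6 h compound exposure | detection = Steady-Glo luminescence read | controls = tunicamycin 10 µg/mL and vehicle-only wells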
GAA850 FXN act: increases GAA850 frataxin promoter reporter activity; activation, % at 6 µM; HEK293 lucGAA850 FXN promoter luciferase reporter, 24 h; percent of 10 µM SAHA response; 360,000 compounds, 0.56% hits;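 active means activation above the average of all compounds screened plus 3 SD, cutoff fixed separately per campaign, cut at about 7.5% in these data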
CHOP inh: blocks CHOP induction under ER stress | AID 2732 | inhibition, % at 10 µM | 220,000 compounds, 3.8% hits | CHO-K1 CHOP-promoter luciferase, tunicamycin-induced, 15-18 h;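 active means compounds that reduced the stress-induced luciferase reporter signal by more than about 70% of percent inhibition, limit read from the data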
CHOP UPR activ: activators of apoptotic arm of unfolded protein response (CHOP). CHO-CHOP luciferase reporter, UPR activation, luminescence; percent of tunicamycin response over DMSO baseline. activation, % at 10 µM. 330,000 compounds, 0.34% hits. AID 449763;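 active means at 10 µM dose, activation of 40% or more, normalized to positive control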
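measured by = luciferase luminescence | assay system = CHO-CHOP cells, stable luciferase reporter of PERK-eIF2a-CHOP signalling | amount = 500 reporter cells seeded per well | timing = 6 h compound exposure at 37 °C after overnight seeding | controls = positive tunicamycin 10 µg/mL, negative DMSO alone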
CHOP UPR conf: confirmation of apoptotic unfolded protein response (CHOP) activators | shares compounds with CHOP UPR activ | CHO-CHOP cells, CHOP-luciferase reporter luminescence; percent of tunicamycin response, DMSO as zero | activation, % at 10 µM | 1,000 compounds, 64% hits | AID 463112; in the data active means activation above about 33%
Each line names hits and unclear results; the compound was inactive in the other large screens (follow-up assays come after a bar, where shown). The sample as a whole holds a higher share of hits than the screen did.

CC(NC(=O)CN(c1cccc(C(F)(F)F)c1)S(=O)(=O)c1ccc(Cl)c([N+](=O)[O-])c1)c1ccccc1 (configuration not stated)	CHOP UPR activ 103.7 | CHOP UPR conf 140.0
COc1ccc(CNCCC(c2ccc(F)cc2)c2ccc(OC)cc2)cc1 (configuration not stated)	none
CCOC(=O)c1cnc(-n2nc(C)cc2C)nc1NC(C)c1ccccc1 (configuration not stated)	CHOP UPR activ 73.1 | CHOP UPR conf inactive
COc1ccc(NC(=O)Nc2ccc3nc([C@@H]4O[C@H](CO)[C@@H](O)[C@H](O)[C@H]4O)[nH]c3c2)cc1OC1CCCC1	none (no result: UPR XBP1 act, CHOP inh, CHOP UPR activ)
O=C(O)/C=C/C(=O)c1ccc2c(c1)CCc1ccccc1-2	CHOP UPR activ 126 (no result: CHOP inh) | CHOP UPR conf inactive
C[C@@H]1CN([C@H](C)CO)S(=O)(=O)c2ccc(C3=CCCCC3)cc2O[C@H]1CN(C)C(=O)Cc1cccnc1	none (no result: UPR XBP1 act, CHOP inh, CHOP UPR activ)
Cc1cc(N2CCC(C)CC2)nc(-n2nc(C)cc2C)n1	CHOP UPR activ 87 | CHOP UPR conf inactive
CC(C)N1C(=O)C(=O)N(CC(=O)N2c3ccccc3CC2C)C1=O (configuration not stated)	none (no result: UPR XBP1 act, CHOP inh, CHOP UPR activ)
Oc1c(C(Nc2ccccn2)c2ccccn2)ccc2cccnc12 (configuration not stated)	CHOP UPR activ 58.8 | CHOP UPR conf 70.8
CCCN(CCC)C(=O)CC(c1ccccc1)c1ccc(C)cc1O (configuration not stated)	none
CCOc1cc(/C=C2\CN(CC)C/C(=C\c3ccc(O)c(OCC)c3)C2=O)ccc1O	CHOP UPR activ 78 (no result: CHOP inh) | CHOP UPR conf 86
COc1ccc(CCN2CC(C(=O)NCCCc3ccncc3)CCC2=O)cc1 (configuration not stated)	none (no result: UPR XBP1 act, CHOP inh, CHOP UPR activ)
COc1cc(/C=C2\CCC(C3CCCC3)C2=O)cc(OC)c1OC (configuration not stated)	none (no result: CHOP inh)
CNC[C@H]1Oc2cc(Br)ccc2S(=O)(=O)N([C@H](C)CO)C[C@H]1C	none (no result: UPR XBP1 act, CHOP inh, CHOP UPR activ)
COc1ccc(CN2C[C@@H](CO)O[C@@H](n3cnc4c(NCCO)ncnc43)C2)cc1	none (no result: UPR XBP1 act, CHOP inh, CHOP UPR activ)
COCCn1c(=NC(=O)c2ccc(S(=O)(=O)N3CCOCC3)cc2)sc2cc(S(N)(=O)=O)ccc21	none (no result: CHOP inh)
O=C1NN(c2cccc(Br)c2)C(=O)/C1=C/c1cccs1	CHOP UPR activ 43 | CHOP UPR conf 60
CCN1C(=O)[C@H]2[C@@H](c3ccc(C(F)(F)F)cc3)N[C@]3(CCCN(Cc4ccc(C(F)(F)F)cc4)C3=O)[C@H]2C1=O	none (no result: UPR XBP1 act, CHOP inh, CHOP UPR activ)
C=CCn1c(O)c(N=NC(=S)Nc2ccccc2F)c2cc(S(=O)(=O)N3CCOCC3)ccc21	CHOP UPR activ 88.3 | CHOP UPR conf 121.4
N#CC1(C#N)COC23CCCCC2C1(C#N)C(=N)O3 (configuration not stated)	CHOP UPR activ 65 | CHOP UPR conf 55
COc1cc(S(=O)(=O)N2CCC(c3nc4ccccc4s3)CC2)ccc1S(=O)(=O)N1CC(C)CC(C)C1 (configuration not stated)	CHOP UPR activ 209.2 | CHOP UPR conf inactive
c1ccc(-c2nc(NCc3ccco3)c3ccccc3n2)nc1	CHOP UPR activ 67.1 | CHOP UPR conf inactive
CCc1nc2ccc(C(=O)NCCNC(C)=O)cn2c1N(CC)CCOC	none (no result: UPR XBP1 act, CHOP inh, CHOP UPR activ)
O=C(Nc1ccc2oc(-c3ccc4ccccc4c3)nc2c1)c1ccc2c(c1)OCCO2	UPR XBP1 act 200, CHOP UPR activ 40 | CHOP UPR conf 105
CN1CCN(c2ncnc3c2ncn3[C@H]2CN(Cc3ccc(Cl)cc3)C[C@@H](CO)O2)CC1	none (no result: UPR XBP1 act, CHOP inh, CHOP UPR activ)
O=C(CSC(=S)N1CCCC1)c1cc(Br)cc(Br)c1O	CHOP UPR activ 71.1 (no result: GAA850 FXN act) | CHOP UPR conf 44.9
CC(C)(C)c1ccc(Oc2ccc(NC(=O)c3ccco3)cn2)cc1	CHOP UPR activ 43 | CHOP UPR conf inactive
COc1ccccc1Cn1c(=S)[nH]c2cc(C(=O)N3CCN(c4ccccc4OC)CC3)ccc2c1=O	CHOP UPR activ 84 (no result: CHOP inh) | CHOP UPR conf inactive
COc1ccc(/C=C\c2nc(=O)c3ccccc3o2)cc1	CHOP UPR activ 57 | CHOP UPR conf 121
COc1cccc(N=Nc2ccc3cccnc3c2O)c1	CHOP UPR activ 127 (no result: CHOP inh) | CHOP UPR conf 86
O=C(Nc1ccc2oc(=O)ccc2c1)c1ccc(-c2ccc(Cl)cc2)o1	none
COc1ccc2oc(-c3ccc(C)c(NC(=O)CSc4ccc(Cl)cc4)c3)nc2c1	none
COc1ccc(C(=O)Sc2ccc(Cl)cc2)cc1OC	CHOP UPR activ 87.1 | CHOP UPR conf 57.8
C/C(CCc1oc2c(Br)cc(Br)cc2c1-c1ccc(C)o1)=N\O	CHOP UPR activ 88.8 | CHOP UPR conf inactive
CC(NC(=O)C12CC3CC(CC(C3)C1)C2)C(=O)NN=Cc1ccc([N+](=O)[O-])o1 (configuration not stated)	CHOP UPR activ 197.3 (no result: CHOP inh) | CHOP UPR conf inactive
CC1=NOC(=O)/C1=C\c1ccc(-c2ccc(Cl)cc2Cl)o1	CHOP inh 112, CHOP UPR activ 106 | CHOP UPR conf 110
CC1ON=C(c2cccc3ccccc23)N(C)C1=O (configuration not stated)	none (no result: UPR XBP1 act, CHOP inh, CHOP UPR activ)
COc1cc(OC)c(NC2=CC(=O)C(=O)c3ccccc32)cc1Cl	CHOP UPR activ 53.4 (no result: CHOP inh) | CHOP UPR conf inactive
CC(NC(=O)c1ccc([N+](=O)[O-])o1)C12CC3CC(CC(C3)C1)C2 (configuration not stated)	CHOP UPR activ 84.7 (no result: CHOP inh) | CHOP UPR conf inactive
CC(C)[C@H](NC(=O)OC(C)(C)C)c1nnc(S(=O)(=O)Cc2c(F)cccc2Cl)o1	CHOP UPR activ 134 (no result: CHOP inh) | CHOP UPR conf 95
CCCNC(=O)C1(C)CCN1C(=O)c1cc(C)n(C)n1 (configuration not stated)	none (no result: UPR XBP1 act, CHOP inh, CHOP UPR activ)
C/C(=N\NC(=O)C(C)Oc1ccc([N+](=O)[O-])cc1)c1ccccn1 (configuration not stated)	CHOP UPR activ 67.4 | CHOP UPR conf 42.2
CN1CCN(C(=O)C2Cc3c(-c4ccc5c(c4)OCO5)ccnc3O2)CC1 (configuration not stated)	none (no result: UPR XBP1 act, CHOP inh, CHOP UPR activ)
O=C(Nc1nc(-c2ccccn2)cs1)c1cc(Cl)ccc1[N+](=O)[O-]	CHOP UPR activ 65.7 | CHOP UPR conf 166.7
CCOC(=O)c1oc2ccc(S(=O)(=O)n3nc(-c4ccc(OC)cc4)cc3N)cc2c1C	none
O=C(CCCN1C(=O)S/C(=C\C=C\c2ccccc2)C1=O)Nc1ccc(O)cc1	CHOP UPR activ 64 (no result: CHOP inh) | CHOP UPR conf inactive
CCOc1ccc2nc3cc(NCc4ccc(OC)cc4)ccc3c(N)c2c1	CHOP UPR activ 71 (no result: CHOP inh) | CHOP UPR conf inactive
CCN(CC)C(=O)c1cccc(-c2csc(C(NC(C)=O)c3cccc(OC)c3)n2)c1 (configuration not stated)	none (no result: UPR XBP1 act, CHOP inh, CHOP UPR activ)
COc1ccccc1N1CCN(C(=O)c2ccc3c(=O)n(Cc4ccco4)c(=S)[nH]c3c2)CC1	none
Cc1ccc(-c2cc(C(=O)N/N=C/c3ccco3)n[nH]2)s1	none
CC(Oc1ccc(Br)cc1)C(=O)N(Cc1ccccc1)c1c(N)n(Cc2ccccc2)c(=O)[nH]c1=O (configuration not stated)	none (no result: UPR XBP1 act, CHOP inh, CHOP UPR activ)
O=C(Nc1ccc(O)c2c(=O)cc(-c3cccc(Cl)c3)oc12)c1ccccc1Cl	CHOP UPR activ 52 | CHOP UPR conf 46

Assay outcomes deposited in PubChem BioAssay by several laboratories.
